Here are results for 13 molecules from PubChem BioAssay.

Test [1] in a line: inhibitors of TNFa-induced NFkB p65 translocation, primary screen, imaging, HUVEC, MLSMR starter and 10KST1 sets (AID 438;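 active = inhibition above 20% together with a positive visual image hit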;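 note: compound added about 3h40 before a 20 min TNFalpha stimulation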;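 for inhibition: signal is the nuclear over cytoplasmic p65 intensity ratio per well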). As to conditions: HUVEC TNFa-induced p65 nuclear translocation; cell count: measured here: nuclei count (cytotoxicity indicator), at 2.08 µM; inhibition: at 2 µM, stronger effect = higher value, 0% TNFa-plus-vehicle, 100% no-TNFa wells.
Test [2] can be described thus: endothelial E-selectin expression blockers – imaging, HUVEC, immunofluorescence, MLSMR starter and 10KST1 sets, primary screen (AID 487;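 active = visually confirmed hit in the image check and inhibition above 20%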;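 for inhibition: signal is fraction of cell area covered by stained E-selectin grains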;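 for nuclei count: 100% = median nuclei count of all wells on the same plate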). The settings on record: HUVEC TNFalpha-induced E-selectin immunofluorescence imaging, at 2 µM; inhibition: stronger effect = higher value; nuclei count: measured here: cell number, toxicity.
Test [3] is described as follows: Primary imaging screen for DUSP6 inhibitors that restore phospho-Erk in transfected HeLa cells, chemical complementation (AID 609).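 For inhibition: phospho-Erk level distribution per well compared with pooled transfected vehicle control wells.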 As to conditions: HeLa MKP-3 transfected, phospho-Erk imaging KS statistic, at 10 µM, cells stimulated with TPA for 15 min.
Test [4] addresses Dual specificity protein phosphatase 6 (Homo sapiens) (UniProt Q16828). The description is as above. As to conditions: HeLa MKP-3 transfected, phospho-Erk imaging KS statistic; at 10 µM; stronger effect = higher value; cells stimulated with TPA for 15 min.
Test [5] deals with Voltage-gated potassium channel subunit beta-2 (Rattus norvegicus) (UniProt P62483). Briefly: inhibitors of rat Kvbeta2 reductase activity – biochemical, NADPH fluorescence, primary screen (AID 622;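 active = fluorescence slope higher than the sample average by over 3 SD, cut at about -0.22 in these data, passing the limit was not always enough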;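 note: slope of raw intensity against log time taken from 70 to 1610 s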). As to conditions: recombinant KvBeta, 4-cyanobenzaldehyde reduction, at 10 µM, stronger effect = higher value.
Chain of Voltage-gated potassium channel subunit beta-2 (Rattus norvegicus) (P62483 whole entry, looked up): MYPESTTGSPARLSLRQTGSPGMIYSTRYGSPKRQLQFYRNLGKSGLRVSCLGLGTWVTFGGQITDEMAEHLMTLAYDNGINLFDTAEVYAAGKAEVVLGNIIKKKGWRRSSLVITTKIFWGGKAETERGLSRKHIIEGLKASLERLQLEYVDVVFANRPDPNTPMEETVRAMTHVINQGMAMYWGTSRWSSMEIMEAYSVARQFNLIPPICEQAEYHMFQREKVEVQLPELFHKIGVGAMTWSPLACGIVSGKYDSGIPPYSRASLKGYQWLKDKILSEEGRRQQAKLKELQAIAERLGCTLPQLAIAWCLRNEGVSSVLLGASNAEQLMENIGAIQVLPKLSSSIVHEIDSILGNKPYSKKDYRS
Test [6] has the same target. Put plainly: enhancers of rat Kvbeta2 NADPH turnover – biochemical, NADPH fluorescence, primary screen (AID 623;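 active = NADPH fluorescence slope more negative than the mean of all samples by about 3 SD, 99.7% confidence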;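 note: fluorescence intensity change per second fitted from 20 to 320 s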). The settings on record: Recombinant KvBeta, NADPH fluorescence decrease slope, 10 min; at 10 µM; stronger effect = lower value.
The target of test [7] is Alpha-2C adrenergic receptor (Homo sapiens) (UniProt P18825). Briefly: compounds altering alpha2C-coupled GIRK flux – cell-based, HEK293 alpha2C/GIRK1/2, thallium flux, primary screen (AID 624;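 active = fluorescence slope after compound addition differing from the mean of all screened samples at 99.7% confidence, in either direction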;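 note: slope of fluorescence ratio to pre-addition baseline per second over 15 to 24 s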). As to conditions: thallium flux BTC fluorescence, at 10 µM, actives lie on both sides.
Chain of Alpha-2C adrenergic receptor (Homo sapiens) (P18825 whole entry, looked up): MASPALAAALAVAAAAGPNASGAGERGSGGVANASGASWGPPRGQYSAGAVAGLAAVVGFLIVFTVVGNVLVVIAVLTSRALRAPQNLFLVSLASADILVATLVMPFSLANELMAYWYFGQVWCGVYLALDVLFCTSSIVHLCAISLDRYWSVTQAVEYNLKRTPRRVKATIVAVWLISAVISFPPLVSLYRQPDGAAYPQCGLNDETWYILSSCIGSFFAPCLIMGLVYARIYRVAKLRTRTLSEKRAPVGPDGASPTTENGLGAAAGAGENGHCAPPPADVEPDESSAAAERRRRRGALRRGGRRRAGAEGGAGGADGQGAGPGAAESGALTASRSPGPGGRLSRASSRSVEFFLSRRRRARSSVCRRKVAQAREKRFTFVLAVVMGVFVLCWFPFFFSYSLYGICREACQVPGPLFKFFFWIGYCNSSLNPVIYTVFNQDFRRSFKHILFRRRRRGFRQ
Test [8] can be described thus: inhibitors of larval lipid processing in zebrafish, primary screen, whole organism, PED6 fluorescence, gall bladder and intestine (AID 686;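 active = a full or partial loss of lipid-probe fluorescence in the fish gall bladder, intestine or both, judged by eye; inactive = no fluorescence loss, or compound toxic to the fish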;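 note: larvae 5 to 7 days old with five fish per well; signal comes from phospholipase A2 cleavage of quenched PED6 carried via bile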). The settings on record: Zebrafish larvae PED6 lipid processing, fluorescence scoring; screened at 20 µM (by protocol). An outline of the steps: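 system = live zebrafish larvae aged 5-7 days, whole organism | probe or stimulus = ingested quenched lipid PED6 at 100 nM | doses = 20 µM single dose | timing = overnight exposure | detection = fluorescence microscopy with visual scoring of gall bladder and intestine | read-out = visual per-well fluorescence inhibition score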

Test [9] can be described thus: loss of swimming-algae plug formation – whole organism, Chlamydomonas reinhardtii, WT vs cilia-less mutant, absorbance, 96-well, primary screen (AID 463189;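 active = inhibition at or above 50% relative to wild type and mutant plate controls; inactive = inhibition below 50%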;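 note: 0% = wild type cc124 cells in DMSO and 100% = ciliumless bld1 mutant cells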). The settings on record: Chlamydomonas reinhardtii gravitaxis, OD600 absorbance, 2 days; at 10 µM; stronger effect = higher value.
Where [10] appears, read: measured here: cell density z-score.
[11] abbreviates: measured here: nuclear c-Myc green intensity z-score.
The mark [12] stands for this setting: measured here: nuclear pErk red intensity z-score, stronger effect = higher value.

The source made the active and inactive calls.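 Rule for the calls, unless noted: active = compounds giving at least 50% inhibition in the cell-based MKP-3 phosphatase rescue imaging test; inactive = the rest.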

Chain of Dual specificity protein phosphatase 6 (Homo sapiens) (Q16828 whole entry, looked up): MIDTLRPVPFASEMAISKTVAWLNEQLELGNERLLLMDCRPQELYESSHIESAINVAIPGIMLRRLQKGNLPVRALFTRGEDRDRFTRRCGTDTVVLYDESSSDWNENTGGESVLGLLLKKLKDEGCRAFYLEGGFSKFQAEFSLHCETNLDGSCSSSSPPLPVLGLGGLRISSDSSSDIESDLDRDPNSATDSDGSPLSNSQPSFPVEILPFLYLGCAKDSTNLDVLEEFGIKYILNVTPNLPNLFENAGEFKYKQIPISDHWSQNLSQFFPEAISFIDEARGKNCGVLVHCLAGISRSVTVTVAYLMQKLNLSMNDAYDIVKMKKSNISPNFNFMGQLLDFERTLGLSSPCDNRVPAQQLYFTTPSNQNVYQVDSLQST

Take `c1ccc(N2CCN(c3nc(-c4ccccn4)nc4ccccc34)CC2)cc1`: the cell count in test [1] was found to be 493. In addition, the inhibition was -5.1% (inactive) in [1], 22.4% (inactive) in test [2], -5.26% (inactive) in [4] and 106% (active) in [9]. The nuclei count in test [2] is 86.2%. Besides, the z-score in [3] (setting [10]) is -1.22; in [3] (setting [11]), 1.7; in [3] (setting [12]) it was 1.08. For the same molecule, the fluorescence slope in test [5] is -0.413 (inactive). In test [6], the NADPH fluorescence slope is -7.9e-05 (inactive). For the same molecule, the slope in test [7] was 0.0043 (inactive). Moreover, the result in [8] was inactive.

Turning to `COc1ccc(-c2nn3c(-c4ccccn4)nnc3s2)cc1OC`, in test [1], the cell count amounted to 638. Besides, the inhibition is -8.9% (inactive) in test [1], 36.9% (inactive) in test [2], -2.47% (inactive) in test [4] and 22% (inactive) in test [9]. For the same molecule, the nuclei count in [2] was 169%. Further, the results for the z-score in [3] (setting [10]), in [3] (setting [11]) and in test [3] (setting [12]) were 0.845, -0.297 and -0.421, respectively. In addition, the fluorescence slope in test [5] was -0.407 (inactive). Moreover, the NADPH fluorescence slope in [6] was -0.000141 (inactive). The slope in test [7] is 0.00665 (inactive). In test [8], the outcome was inactive.

On to `CCOC(=O)c1[nH]c2cc3c(cc2c1NC(=O)CN1CCC2(CC1)OCCO2)OCO3`, for which the cell count in test [1] amounted to 466. In addition, the inhibition in test [1] was -3.8% (inactive); in [2], 7.6% (inactive); in test [4], 22.8% (inactive); in test [9], -16.4% (inactive). The molecule also returned a nuclei count in test [2] of 111%. For the same molecule, the z-score in test [3] (setting [10]) was 0.45; in [3] (setting [11]), 1.98; in test [3] (setting [12]), -0.82. The fluorescence slope in test [5] is -0.0748 (inactive). Besides, in [6], the NADPH fluorescence slope is 5.8e-07 (inactive). Besides, the slope in [7] is 0.00639 (inactive). Besides, the molecule was classed as inactive in test [8].

In the case of `Cc1cc(=O)oc(C)c1C(=O)N[C@@H]1CCCCNC1=O`, in test [1], the cell count is 433. For the same molecule, the inhibition was -2.4% (inactive) in [1], -137% (inactive) in test [2], -8.27% (inactive) in test [4] and -3.12% (inactive) in [9]. The molecule also yielded a nuclei count in test [2] of 150%. Further, the z-score in test [3] (setting [10]) was 0.96; in [3] (setting [11]) it was -0.243; in test [3] (setting [12]), -0.864. Besides, the fluorescence slope in [5] is -0.423 (inactive). Further, the NADPH fluorescence slope in test [6] is -6.9e-05 (inactive). Besides, the slope in test [7] is 0.00507 (inactive). Further, the call in test [8] was inactive.

On to `COCCCNC(=O)C(C#N)c1nc2ccccc2nc1N1CCN(Cc2ccccc2)CC1` (centres undefined), for which, in test [1], the cell count is 630. The inhibition in test [1] is -5.8% (inactive); in [2] it was -33.3% (inactive); in [4] it was -8.27% (inactive); in [9], 33.7% (inactive). In test [2], this molecule came in with a nuclei count of 156%. The z-score in test [3] (setting [10]) was -0.882; in test [3] (setting [11]), -0.494; in test [3] (setting [12]) it was -0.556. In addition, the fluorescence slope in test [5] is -0.472 (inactive). In addition, in [6], the NADPH fluorescence slope was -0.00034 (inactive). In test [7], the slope was 0.00118 (inactive). In addition, in test [8], the outcome was inactive.

Regarding `CCOC(=O)C1=C(C(C)=O)C(c2cccnc2)C(C#N)=C(N)O1` (centres undefined), the cell count in test [1] was determined as 548. Further, the inhibition in test [1] is -5.1% (inactive); in test [2], -109% (inactive); in [4] it was 6.04% (inactive); in test [9] it was 12.1% (inactive). The molecule further had a nuclei count in [2] of 228%. Moreover, the z-score in test [3] (setting [10]) is 0.844; in test [3] (setting [11]), -1.11; in [3] (setting [12]) it was -0.0919. In addition, in test [5], the fluorescence slope was -0.369 (inactive). The NADPH fluorescence slope in test [6] was -1e-05 (inactive). The slope in [7] was 0.00521 (inactive). Also, in test [8], the outcome was inactive.

In the case of `CCOC(=O)NC(O)C(=O)c1cccs1` (centres undefined), the cell count in [1] was 507. Further, the inhibition in test [1] is -20.3% (inactive); in test [2] it was -205% (inactive); in [4] it was 22.3% (inactive); in test [9], 16.4% (inactive). This molecule also had a nuclei count in [2] of 153%. In addition, the z-score is 1.4 in [3] (setting [10]), -0.239 in [3] (setting [11]) and -0.163 in test [3] (setting [12]). For the same molecule, in [5], the fluorescence slope was -0.5 (inactive). The NADPH fluorescence slope in [6] was -0.000158 (inactive). Moreover, in [7], the slope is 0.00426 (inactive). In addition, the outcome in test [8] was inactive.

As to `CCOC(=O)c1[nH]c2cc3c(cc2c1NC(=O)CN1CCC(C)CC1)OCO3`, in test [1], the cell count came out at 554. In addition, the inhibition in test [1] was -1.1% (inactive); in [2] it was -6.5% (inactive); in test [4], 1.6e-07% (inactive); in [9] it was -6.78% (inactive). For the same molecule, the nuclei count in test [2] was determined as 155%. Besides, the z-score was -0.767 in test [3] (setting [10]), 1.52 in test [3] (setting [11]) and -0.0577 in test [3] (setting [12]). Besides, the fluorescence slope in test [5] was -0.27 (inactive). Moreover, the NADPH fluorescence slope in test [6] is 6.7e-06 (inactive). Also, the slope in [7] is 0.00467 (inactive). In addition, the result in test [8] was inactive.

Consider `O=CN1CCN(C(=O)CN2C(=O)c3ccccc3C2=O)CC1`, for which, in [1], the cell count is 359. The inhibition is -7.2% (inactive) in [1], -43.3% (inactive) in [2], 11.4% (inactive) in test [4] and 15.5% (inactive) in test [9]. In addition, the nuclei count in test [2] was found to be 161%. Also, the z-score was 0.687 in test [3] (setting [10]), -0.0272 in test [3] (setting [11]) and -1.29 in [3] (setting [12]). The fluorescence slope in test [5] was -0.452 (inactive). For the same molecule, the NADPH fluorescence slope in [6] is -0.000158 (inactive). In addition, the slope in test [7] was 0.00499 (inactive). The molecule was called inactive in [8].

Regarding `c1ccc(Cc2nn[nH]n2)cc1`, in test [1], the cell count is 659. Further, the inhibition in [1] was -11% (inactive); in test [2] it was 49.2% (inactive); in test [4] it was -3.95% (inactive); in test [9], -10.1% (inactive). Also, the nuclei count in test [2] was 144%. The values for the z-score in [3] (setting [10]), in test [3] (setting [11]) and in test [3] (setting [12]) were -1.16, 0.713 and 1.02, respectively. The fluorescence slope in test [5] is -0.426 (inactive). The NADPH fluorescence slope in test [6] is -5.4e-05 (inactive). Also, the slope in test [7] is 0.00705 (inactive). Moreover, the outcome in [8] was inactive.

For `COc1ccc(Cn2c(=O)c3c(nc(NCCO)n3C)n(C)c2=O)cc1`, in test [1], the cell count worked out at 336. Besides, the inhibition in test [1] was -3.5% (inactive); in test [2], -129% (inactive); in test [4], -0.624% (inactive); in test [9], -14.7% (inactive). The same molecule showed a nuclei count in test [2] of 131%. The z-score in test [3] (setting [10]) was -0.216; in [3] (setting [11]) it was 1.13; in [3] (setting [12]), 0.242. In addition, in test [5], the fluorescence slope is -0.369 (inactive). Besides, the NADPH fluorescence slope in [6] was 3.5e-05 (inactive). In addition, the slope in test [7] was 0.00827 (inactive). Further, the molecule was called inactive in test [8].

As to `CC(C)C1Cc2c(C#N)c(N)n(C)c(=S)c2CO1` (centres undefined), the cell count in test [1] turned out to be 548. In addition, the inhibition in test [1] was 1.3% (inactive); in [2] it was -204% (inactive); in [4], -8.76% (inactive); in test [9], -8.05% (inactive). The molecule also returned a nuclei count in [2] of 134%. The z-score in test [3] (setting [10]) was -0.967; in test [3] (setting [11]), 0.261; in test [3] (setting [12]), 0.802. Besides, the fluorescence slope in test [5] was -0.509 (inactive). Moreover, the NADPH fluorescence slope in test [6] was -4e-05 (inactive). Moreover, in test [7], the slope is 0.00431 (inactive). Besides, the result in test [8] was inactive.

In the case of `Cc1c(CCC#N)c(N2CCCCC2)n2c(nc3ccccc32)c1C#N`, the cell count in [1] turned out to be 547. For the same molecule, the inhibition was -20.4% (inactive) in [1], -116% (inactive) in [2], -6.06% (inactive) in test [4] and 4.74% (inactive) in [9]. The molecule further had a nuclei count in test [2] of 155%. Further, the z-score was 0.117 in test [3] (setting [10]), -1.2 in test [3] (setting [11]) and -0.217 in test [3] (setting [12]). For the same molecule, the fluorescence slope in [5] was -0.341 (inactive). The NADPH fluorescence slope in test [6] is -2.7e-05 (inactive). The slope in test [7] is 0.00724 (inactive). The molecule was classed as inactive in test [8].

In general, inhibition refers to the drop in the measured response relative to a control, in per cent.
